This is an account of results in paper PMC9371903 (Nucleic Acids Research, 2022).

For assay [1], the system named is PML-NBs in IMR90 normal human fibroblasts (control vector or activated RAS). The assay is described as follows: PML-NB formation by anti-PML immunofluorescence. Format: cell-based. Conditions: 24h treatment, 5 μM pyrithione. In outline:
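IMR90 fibroblasts in pyruvate-free DMEM with 10% FBS and 1% penicillin/streptomycin, transduced with retroviral pBABE control or pBABE-RAS-V12. On day 6, plated on coverslips and treated next day for 24 h with vehicle, 5 μM pyrithione or 1 μM TPEN. Cells fixed in 4% PFA, permeabilised with 0.4% Triton X-100 and 0.1 M glycine, then blocked in 3% BSA. Anti-PML (1/250, overnight, 4°C), Alexa 568 secondary, DAPI. PML-NBs per cell and PML-NBs >1 μm counted.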

In assay [2] the target is SUMO1 (residues 2–97 of human SUMO1 with a C52A substitution) (Homo sapiens, UniProt P63165, C52A). The assay is described as follows: ITC binding to SUMO1.
Assay [3] addresses ΔN-SUMO1 (residues 17–97 of human SUMO1) (Homo sapiens, UniProt P63165, C52A). The assay is described as follows: ITC binding to ΔN-SUMO1. Conditions: ΔN-SUMO1, 20 mM Tris–HCl pH 7.4, 25°C.
Assay [4] deals with SUMO2 (residues 2-93 of human SUMO2 with a C48A substitution) (human, UniProt P61956 2-93, C48A). As to the kind of experiment: ITC. On the technique in general: In ITC the heat of successive injections is recorded.
Assay [5] addresses ΔN-SUMO2 (residues 14-93) (human, UniProt P61956 14-93, C48A). The assay is described as follows: ITC.
The target in assay [6] is UBC9 (residues 2-158 of human UBC9) (human, UniProt P63279 2-158). As to the kind of experiment: ITC.

One may read the Kd as the constant that tells how readily two partners part at equilibrium. Higher therefore signals lower affinity.

Sequence of UBC9 (residues 2-158 of human UBC9) (P63279 2-158): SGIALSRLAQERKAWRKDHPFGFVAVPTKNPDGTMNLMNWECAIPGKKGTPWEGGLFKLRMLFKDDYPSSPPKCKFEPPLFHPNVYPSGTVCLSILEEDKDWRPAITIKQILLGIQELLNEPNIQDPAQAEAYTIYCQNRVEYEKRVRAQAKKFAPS
Sequence of ΔN-SUMO2 (residues 14-93) (P61956 14-93 C48A): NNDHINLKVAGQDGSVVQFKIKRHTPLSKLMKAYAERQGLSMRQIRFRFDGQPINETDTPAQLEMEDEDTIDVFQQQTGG
Sequence of SUMO2 (residues 2-93 of human SUMO2 with a C48A substitution) (P61956 2-93 C48A): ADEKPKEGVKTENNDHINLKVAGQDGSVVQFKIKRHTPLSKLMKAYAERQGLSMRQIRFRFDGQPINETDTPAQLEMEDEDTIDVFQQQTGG

As for `[O-][n+]1ccccc1S` [pyrithione], the “formation of PML-NBs” value in assay [1] (Ras-expressing (senescent) IMR90 cells) was “induces significantly the formation of PML-NBs”; in assay [1] (vector-control IMR90 cells) it was “only a marginal increase”.
For “UBC9: residues 2–158 of human UBC9; E2 SUMO conjugating enzyme”, the Kd in assay [2] (ITC, SUMO1, 20 mM Tris–HCl pH 7.4, 25°C) came to 29 ± 11 nM; in assay [3], 73 ± 15 nM. The “fold stronger binding to SUMO1 in comparison to ΔN-SUMO1” value in assay [2] (ratio of ITC KD values, 20 mM Tris–HCl pH 7.4) is “roughly 2.5 fold”.
With YKTSVATQADPEEIIVLDDDD [Daxx-SIM-2SD (Daxx-SIM with S/D substitutions at positions 737 and 739)], the results for the dissociation constant (Kd) in assay [4] and in assay [5] were 1000 ± 100 nM and 510 ± 110 nM, respectively.

B1: ΔN-SUMO1 (residues 17-97 of human SUMO1) (domain or fragment, UniProt P63165 17-97, looked up)
chain: KEGEYIKLKVIGQDSSEIHFKVKMTTHLKKLKESYAQRQGVPMNSLRFLFEGQRIADNHTPKELGMEEEDVIEVYQEQTGG
The molecule B1 registered a dissociation constant Kd in assay [6] of 73 ± 15 nM.
